High-throughput results from PubChem BioAssay.
Hits are enriched below; roughly 2.4% of the tested compounds scored in any of these assays.
Insulin prom inh: TRM-6 insulin promoter activity inhibition | TRM-6 cells (human fetal islet line), insulin promoter-eGFP reporter, imaging; reporter expression induced with tamoxifen | inhibition, % at 2 µM | hit rate 0.9% among 130,000 | AID 1273;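 active = inhibition above the mean plus 3 SD, with well images judged a real hit on visual review, cut at about 60% in these data, passing the limit was not always enough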
HSV replic up: HSV replication enhancement. HSV replication augmentation in cells, fold increase. AID 1956. hit rate 0.005% among 220,000. maximum fold increase; in the data active = maximum fold increase above about 1.5; tested in PC3 cells
b-catenin transl: modulators of beta-catenin nuclear translocation; HeLa beta-catenin nuclear translocation, immunofluorescence imaging; nuclear translocation activity, % at 5 µM; hit rate 0.3% among 190,000; AID 1665;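 active = nuclear translocation activity above 50% at 5 µM, with a well cell count of 50 or more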;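 note: per-cell ratio of nuclear to cytoplasmic median beta-catenin stain intensity; plate controls were DMSO negative control for no effect and GSK-3 inhibitor IX positive control for full effect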
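Test system: human HeLa cells, endogenous beta-catenin. Times: 24 h compound exposure, 37°C. Measured by: beta-catenin immunofluorescence imaging with DAPI.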
ROMK primary: modulators of human ROMK potassium channel. B-score at 10 µM. Tet-inducible ROMK, thallium flux fluorescence; actives lie on both sides. hit rate 2% among 130,000;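 active = signal ratio slope over the read window, or its plate-corrected B-score, at least 3 SD from the plate mean, either direction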;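 note: B-score of the F/F0 ratio slope over 7 to 12 s after thallium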
Target sequence (P48048 whole entry, looked up): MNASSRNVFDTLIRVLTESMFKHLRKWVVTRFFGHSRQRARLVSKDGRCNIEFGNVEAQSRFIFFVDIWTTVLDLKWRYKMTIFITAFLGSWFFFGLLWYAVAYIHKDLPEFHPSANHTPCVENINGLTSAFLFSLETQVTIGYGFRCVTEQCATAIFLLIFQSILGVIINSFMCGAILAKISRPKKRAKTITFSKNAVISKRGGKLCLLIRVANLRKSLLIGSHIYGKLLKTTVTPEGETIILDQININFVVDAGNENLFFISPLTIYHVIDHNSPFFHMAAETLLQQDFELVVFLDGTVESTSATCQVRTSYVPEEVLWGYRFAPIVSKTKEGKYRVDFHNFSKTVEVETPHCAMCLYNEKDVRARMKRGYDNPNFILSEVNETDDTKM
MT stabilizer: microtubule stabilization, imaging screen | HeLa tubulin immunostaining HCS, 24 h; share of cells brighter than vehicle mean+2SD | % tubulin-high responders, % at 10 µM | hit rate 0.83% among 200,000;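 active = plate Z-score above 3 for both tubulin-high and condensed-nucleus cell shares, with cell loss under 80%, at 10 µM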;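 note: anti alpha tubulin signal scored within the nucleus-defined area of each cell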
* marks the source's active call; other numbers are inactive results.

For CCCCCCCCOC(=O)C[N+](C)(C)C/C=C(/C)Cl the results were Insulin prom inh -40, HSV replic up inactive, b-catenin transl 2, ROMK primary -1.8 and MT stabilizer 2.
For COC(=O)c1ccc(CN2CCC(CO)(Cc3ccccc3Cl)CC2)cc1 the results were Insulin prom inh -13, HSV replic up inactive, b-catenin transl 1 and MT stabilizer 2.
Screening COc1ccc(N(CC(=O)Nc2ccc(OC)cc2OC)S(=O)(=O)c2ccccc2)cc1 returned Insulin prom inh -7, HSV replic up inactive, b-catenin transl 0, ROMK primary -1.8 and MT stabilizer 8.3*.
For Cc1cccc(NC(=O)/C(C#N)=C\c2cccnc2)c1 the results were Insulin prom inh -11, HSV replic up inactive, b-catenin transl -1 and MT stabilizer 3.
For CNS(=O)(=O)c1cccc(C(=O)NCC(c2cccs2)N(C)C)c1 (stereo unspecified) the results were Insulin prom inh 73*, HSV replic up inactive, b-catenin transl 1, ROMK primary 0.87 and MT stabilizer 4.
`O=C(Nc1ccccc1N1CCOCC1)c1ccc2c(c1)OCO2` gave Insulin prom inh -367, HSV replic up inactive, b-catenin transl 0, ROMK primary 0.84 and MT stabilizer 2.
For C/C(=N\NC(=O)C(N)=O)c1cccc(C(F)(F)F)c1 the results were HSV replic up inactive, b-catenin transl -2, ROMK primary 0.56 and MT stabilizer 6.
Screening CC1=C(C#N)C(c2cccnc2)C2=C(N1)c1ccccc1C2=O (stereo unspecified) returned Insulin prom inh 3, HSV replic up inactive, b-catenin transl -2, ROMK primary -0.063 and MT stabilizer 1.
`COc1ccc(C2=CC(=O)OC3(CCCC3)O2)cc1` gave Insulin prom inh 23, HSV replic up inactive, ROMK primary 0.045 and MT stabilizer 1.
`O=C(/C=C/c1ccco1)Nc1cc(Cl)ccc1C(=O)O` gave Insulin prom inh -12, HSV replic up inactive, b-catenin transl 0, ROMK primary 0.53 and MT stabilizer 2.
COc1ccc(NC(=O)N2c3ccccc3C(C)=CC2(C)C)cc1 was read as HSV replic up inactive, b-catenin transl -1, ROMK primary -0.0098 and MT stabilizer 5.
`CN1CCN(c2ccccc2NC(=O)c2ccc(N3CCCCC3)c([N+](=O)[O-])c2)CC1` gave HSV replic up inactive, b-catenin transl 0, ROMK primary -2.2 and MT stabilizer 3.
CCCCn1c(CN(C)Cc2ccccc2)nc2c1c(=O)n(C)c(=O)n2C was read as Insulin prom inh 71*, HSV replic up inactive, b-catenin transl -1, ROMK primary -2 and MT stabilizer 2.
Screening Cc1nc2ccc(C(=O)N3c4ccccc4CC3C)cc2s1 (stereo unspecified) returned HSV replic up inactive, b-catenin transl 6, ROMK primary 0.11 and MT stabilizer 19*.
CC(C)(C)n1ncc2c(=O)n(CC(=O)NCc3ccccc3)cnc21 was read as HSV replic up inactive, b-catenin transl -2, ROMK primary 4.2* and MT stabilizer 32*.
Screening CCOC(=O)c1c(NC(=O)c2ccccc2N(C)S(=O)(=O)c2ccccc2)sc2c1CCCC2 returned HSV replic up inactive, b-catenin transl 60* and MT stabilizer 13*.
For O=C(N/C(=C\c1cccs1)C(=O)N1CCOCC1)c1cccs1 the results were Insulin prom inh 78*, HSV replic up inactive, b-catenin transl 1, ROMK primary 0.21 and MT stabilizer 3.
For COc1ccc2oc(=O)c(-c3nnc(NCc4ccco4)s3)cc2c1 the results were HSV replic up inactive, b-catenin transl 6, ROMK primary -0.0061 and MT stabilizer 46*.
O=C(N/N=C/C(Br)=C\c1ccccc1)c1n[nH]c2c1CCC2 was read as Insulin prom inh -39, ROMK primary 2.9 and MT stabilizer 15*.
Screening Cc1ccc(C2=NN(C(=O)C3CCCO3)C(c3ccco3)C2)cc1 (stereo unspecified) returned Insulin prom inh 4, HSV replic up inactive, b-catenin transl 0, ROMK primary -1.6 and MT stabilizer 3.
`CCOC(=O)c1cnc(-c2ccccc2)nc1N` gave Insulin prom inh 95*, HSV replic up inactive, b-catenin transl 1, ROMK primary -0.11 and MT stabilizer 4.
`COc1ccc(C(=O)COc2ncnc3cc(Cl)ccc23)cc1` gave HSV replic up inactive, b-catenin transl 0 and ROMK primary -0.0096.
